Results pooled from the literature.
Protocols differ between the studies behind these lines.
Effect on: metabolic stability
Species: human
Medium: liver microsomes

O=[N+]([O-])c1ccc(Nc2ccnc3ccc(-c4ccc(S(=O)(=O)N5CCOCC5)cc4)cc23)cn1  microsomal CLint: 106 µL/min/mg
N#Cc1cccc(-c2nc(N3CCC(c4ccccn4)C3)c3ccccc3n2)c1 (stereo not shown)  microsomal CLint: 261 µL/min/mg
COc1cc2[nH]c(C)c(-c3ccccc3C)c(=O)c2cc1Cl  microsomal CLint (1 µM): 25 µL/min/mg
CN(c1ccc(F)cc1)c1c(-c2cccc(F)n2)nc2ccccn12  microsomal CLint (3 µM; pH 7.4): 170 µL/min/mg
Oc1cccc(-c2nc(N3CCC(c4ccccn4)C3)c3ccccc3n2)c1 (stereo not shown)  microsomal CLint: 165 µL/min/mg
COc1cc2[nH]c(C)c(-c3ccc(F)cc3F)c(=O)c2cc1Cl  microsomal CLint (1 µM): 9 µL/min/mg
c1ccc(-c2nc(N3CCCC3)c3ccccc3n2)nc1  microsomal CLint: 62 µL/min/mg
Fc1ccc(Nc2c(-c3ccccn3)nc3ccccn23)nc1  microsomal CLint (3 µM; pH 7.4): 44 µL/min/mg
COc1cc2[nH]c(C)c(-c3ccc(C(C)=O)cc3)c(=O)c2cc1Cl  microsomal CLint (1 µM): 11 µL/min/mg
COc1ccn2c(Nc3ccccc3F)c(-c3ccncn3)nc2c1  microsomal CLint (3 µM; pH 7.4): 120 µL/min/mg
c1ccc(C2CCN(c3nc(-c4ccco4)nc4ccccc34)C2)nc1 (stereo not shown)  microsomal CLint: 149 µL/min/mg
O=S(=O)(c1ccc(-c2ccc3ncccc3c2)cc1)N1CCOCC1  microsomal CLint: 13.3 µL/min/mg
C[S+]([O-])c1ccc(-c2c(-c3ccccn3)nc3n2CCC3)cc1 (stereo not shown)  microsomal CLint (3 µM; pH 7.4): < 3 µL/min/mg
